# Source: PubChem
# A selection: hits, their analogues and other compounds. The true share with any hit is near 2.5%.
# A1 inh – inhibitors of the anti-apoptotic protein A1, read as caspase activation | MEF A1-2A-BIM cells, Caspase-Glo 3/7 luminescence, 3 h; percent of clofoctol response, vehicle zero | caspase activation, % (no concentration beside the values) | 330,000 tested, 0.066% active | AID 2462;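 active = over half of replicate activation scores above 10%, or exactly half above 10 with the replicate mean above 10; inconclusive = replicate mean below 10 yet half the replicates above 10; inactive = over half of replicates below 10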
# Tb MetRS inh – Trypanosoma brucei MetRS inhibition. purified T. brucei MetRS, ATP depletion, Kinase-Glo luminescence. inhibition, % at 11.9 µM. 360,000 tested, 0.4% active;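 active = inhibition above a per-plate cutoff of the control wells' mean inhibition plus 3 SD, cut at about 5.5% in these data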;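 note: 0% = DMSO wells median and 100% = median of wells with control inhibitor compound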
#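 Material: T. brucei methionyl-tRNA synthetase, purified; reagent: substrates ATP, L-methionine and bulk Escherichia coli tRNA; dosing: 11.9 µM single point; timing: 15 min plus 2 h at 25 °C; detection: luminescence of leftover ATP; evaluation: % inhibition; control set: DMSO-only wells as low control; replicates: singlicate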
# NALP1 inh – inhibitors of NALP1 inflammasome in yeast | S. cerevisiae NALP1/ASC/caspase-1 growth, X-gal OD620, 72 h | inhibition, % at 10 µM | 280,000 tested, 0.61% active; in the data active = inhibition mostly above about 24%, no sharp cut-off; inactive = mostly below about 32%
# NLRP3 yeast inh – NALP3 inhibition in yeast. Yeast reconstituted NLRP3/ASC/caspase-1, beta-gal luminescence, 24 h. 330,000 tested, 0.39% active. inhibition, % at 10 µM;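 active = inhibition of 50% or more; inactive = inhibition below 50%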;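 note: plate controls were induced DMSO wells for no effect and uninduced yeast grown without galactose for full effect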
# MC4R antag cAMP – antagonists of human melanocortin 4 receptor (MC4R) | MC4R-expressing cells, MTII-stimulated cAMP, LANCE TR-FRET | 360,000 tested, 0.48% active | AID 540295 | inhibition, % at 6.5 µM;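 active = inhibition above its plate's cutoff, the mean of tested wells on that plate plus 3 SD, cut at about 29% in these data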;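 note: 0% = Melanotan II alone and 100% = Melanotan II plus saturating MCL0020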
# Target sequence (P32245 whole entry, looked up): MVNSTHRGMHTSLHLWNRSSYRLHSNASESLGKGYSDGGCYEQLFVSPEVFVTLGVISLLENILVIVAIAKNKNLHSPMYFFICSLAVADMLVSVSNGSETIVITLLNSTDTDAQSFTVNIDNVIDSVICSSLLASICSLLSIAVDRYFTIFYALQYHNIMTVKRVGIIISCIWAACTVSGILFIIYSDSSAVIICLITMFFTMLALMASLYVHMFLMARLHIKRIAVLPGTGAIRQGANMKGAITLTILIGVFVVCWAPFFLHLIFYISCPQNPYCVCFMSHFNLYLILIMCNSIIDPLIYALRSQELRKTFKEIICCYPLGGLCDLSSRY
#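 Material: U2OS-MC4R stable cell line | Reagent: Melanotan II challenge after compound preincubation | Doses: One concentration, 6.5 µM nominal | Incubation: 30-min compound preincubation, 1-h Melanotan II challenge, 1-h detection, room temperature | Signal: TR-FRET cAMP assay | Replicates: One well per compound, no replicates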
# MC4R ag barr – human MC4R agonism via beta-arrestin; P32245; U2OS MC4R beta-arrestin complementation, luminescence; percent of melanotan II response, DMSO zero; activation, % at 8.9 µM; 360,000 tested, 0.98% active;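 active = activation above a per-plate cutoff, the mean activation of sample wells on that plate plus 3 SD, cut at about 8% in these data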
# MC4R barr ag – human MC4R beta-arrestin agonism confirmation; shares compounds with MC4R ag barr; U2OS MC4R beta-arrestin recruitment, luminescence; scaled DMSO 0%, Melanotan II 100%; activation, % at 8.9 µM; 2,400 tested, 31% active; AID 602192;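 active = mean activation across replicates above the hit cutoff set in the earlier primary screen, cut at about 8% in these data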
# MOR-DOR barr ag – OPRM1-OPRD1 heterodimer agonism counter-screen | activation, % at 9.2 µM | U2OS PathHunter beta-arrestin, beta-gal luminescence; percent of deltorphin B response, DMSO zero | AID 602194 | shares compounds with MC4R ag barr | 2,400 tested, 5.8% active;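 active = mean activation across replicates exceeds the hit threshold derived in the earlier primary screen, cut at about 18% in these data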;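 note: 100% = deltorphin B at 0.9 µM final and 0% = DMSO alone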
# Starred values were filed as active, the others as inactive; ? = inconclusive; . = no result given.
SMILES,A1 inh,Tb MetRS inh,NALP1 inh,NLRP3 yeast inh,MC4R antag cAMP,MC4R ag barr,MC4R barr ag,MOR-DOR barr ag
CC1(C)CC[C@]2(CO)CC[C@]3(C)C(=CCC4[C@@]5(C)CC[C@H](O)[C@@](C)(CO)C5CC[C@]43C)[C@@H]2C1 (stereo partly drawn),1,1,.,8,5,11*,15*,3
COc1ccc(-c2n(CC(=O)OC3CC(C)CCC3C(C)C)c3ccccc3[n+]2C)cc1 (stereo not drawn),.,0,20,.,-2,3,.,.
Cc1cccc(C)c1NC(=O)CNC(=O)C(C)N1CCN(c2cccc(Cl)c2)CC1 (stereo not drawn),-1,-1,.,3,-4,3,.,.
COc1cccc2c1-c1c(O)cccc1C2=O,0,0,18,22,-1,0,.,.
Cc1ccc(C(=O)Nc2ccc(N3CCN(S(C)(=O)=O)CC3)cc2)cc1,0,-1,28,11,1,2,.,.
C=CCn1c(SCC(=O)Nc2ccccc2OC)nnc1-c1ccco1,.,.,17,-2,.,.,.,.
N#C/C(=C\c1ccc(-c2nc3ccccc3s2)o1)C(N)=O,-3,0,.,1,-28,21*,3,7
Cc1c(NC(=O)COC(=O)c2cc(-c3ccc(-c4ccccc4)cc3)nc3ccccc23)c(=O)n(-c2ccccc2)n1C,-1,-1,32,.,4,18*,1,3
S=c1[nH]nc(-c2cccs2)n1/N=C/c1cn(-c2ccccc2)nc1-c1cccs1,-4,0,.,24,25,10*,1,4
CCS(=O)(=O)Nc1ccc(-c2nnc(SCC(=O)OC)o2)cc1,1,-1,3,20,19,0,.,.
CCOC(=O)C1CCN(S(=O)(=O)c2cn(C)cn2)CC1,-1,0,0,-6,6,-1,.,.
CC(=O)c1nn(-c2ccccc2)cc1C(=O)c1cccc(Br)c1,0,0,16,10,0,9.8*,12*,5
COc1ccc(S(=O)(=O)N(C)C[C@H]2Oc3c(NC(=O)C4CCCCC4)cccc3C(=O)N([C@H](C)CO)C[C@@H]2C)cc1,0,0,.,14,-5,-1,.,.
CCOc1ccc(NC(=O)CCNC(=O)Cn2ccc3ccccc3c2=O)cc1,1,0,18,7,0,-2,.,.
COc1ccc(C)cc1NC(=O)COC(=O)c1ccc2c(c1)OCO2,-1,-1,.,21,3,13*,-4,3
CC(=O)Nc1sc(C)c(C)c1C(=O)OCC(=O)Nc1cccc(C)c1,0,0,.,19,14,5,.,.
CCc1cc(C(=O)Cc2cnn(-c3ccccc3)c2)c(O)cc1O,-1,-2,-14,18,-7,22*,8,5
CC(C)(C)NC(=O)C1c2ccccc2OCC(=O)N1CCc1ccccc1 (stereo not drawn),.,0,.,.,.,.,.,.
COc1ccc(NC(=O)c2ccc(-c3ccccc3C(F)(F)F)o2)cc1,-1,0,25,23,3,10*,2,5
COc1cccc(Nc2nc(C(N)Cc3ccc(C(F)(F)F)cc3)cs2)n1 (stereo not drawn),.,0,.,.,-6,12*,5,11
Cc1ccc(S(=O)(=O)Nc2ccc(-c3nc4ccc(C)cc4s3)cc2)cc1,0,0,24,11,8,14*,15*,3
C[C@@H](c1ccccc1)N1C[C@@H](COCc2ccccc2)Oc2cc(N3CCC[C@H]3CO)ccc2S1(=O)=O,.,0,.,.,.,.,.,.
O=C(OCC(=O)N1CCOCC1)c1ccc(Cl)cc1[N+](=O)[O-],?,0,14,28,-4,0,.,.
Cc1cc(OCC(=O)C(C)(C)C)c2c(C)c(C)c(=O)oc2c1,0,1,2,13,-5,15*,1,6
COc1ccc(C(=O)OCC(=O)NC(=O)Nc2ccccc2F)c(OC)c1,-1,0,.,6,-8,25*,2,15
SMILES,A1 inh,Tb MetRS inh,NALP1 inh,NLRP3 yeast inh,MC4R antag cAMP,MC4R ag barr,MC4R barr ag,MOR-DOR barr ag
CCOC(=O)C1=CCN(S(=O)(=O)c2ccc(F)cc2)C1c1cccc(F)c1 (stereo not drawn),.,-2,.,.,.,.,.,.
NC(=S)N/N=C/c1ccccc1OCCSc1ccc(Cl)cc1,0,0,7,17,-13,11*,1,6
CN(C)C(=O)CCc1ccc2c3c([nH]c2c1)[C@]1(C)[C@@H](C(=O)N2CCOCC2)C[C@H](CC(=O)NCc2cccc(C(F)(F)F)c2)C(=O)N1CC3,.,0,.,.,12,3,.,.
COc1cccc(C=NNc2nc3ccccc3s2)c1OC,.,0,.,.,-4,22*,3,8
CCCc1ccccc1OCCNS(=O)(=O)c1cc2c(cc1C)OCC(=O)N2,0,1,-2,8,18,8,.,.
Cc1cccc(N2CCN(C(=S)Nc3ccc4nc(N5CCN(C)CC5)cc(C)c4c3)CC2C)c1 (stereo not drawn),0,-1,4,8,-5,14*,4,17
COc1ccc(-c2cc(NC(C)=O)c3ncc(-c4ccccc4)n3c2)c(OC)c1,.,0,.,.,9,32*,37*,2
O=C(N/N=C/c1ccc(F)cc1)c1cc(-c2ccccn2)nc2ccccc12,.,0,.,-5,0,16*,0,11
Cc1cc(C)nc(Nc2nc(C(N)Cc3ccc(Cl)cc3)cs2)n1 (stereo not drawn),.,0,.,.,-8,9.8*,28*,13
COc1ccccc1-c1cc(C(=O)Nc2cc(C)n(Cc3ccc(Cl)cc3)n2)no1,1,0,10,-1,5,21*,15*,8
O=C(COC(=O)c1ccc2[nH]c3c(c2c1)CCCC3)Nc1ccc(Cl)cc1Cl,0,0,2,-4,15,18*,10*,3
Cc1ccc(NC(=O)c2cc(-c3cccc(O)c3)on2)cc1C,0,0,5,21,5,9.6*,-1,8
COc1ccc(NC(=O)COC(=O)c2ccc3c(c2)OCO3)c(OC)c1,-1,0,.,4,14,14*,-2,4
CN1CCN(C(=O)c2ccc(-c3cnn(C)c3)c3ccoc23)CC1,.,0,.,.,-1,-2,.,.
Cc1ccc(-n2nc3c(N4CCC(C(=O)NCCc5cccs5)CC4)nnc(C)c3c2C)cc1,0,0,29,1,7,15*,12*,3
